From ChEMBL document CHEMBL1146352, “Synthesis of furopyrazole analogs of 1-benzyl-3-(5-hydroxymethyl-2-furyl)indazole (YC-1) as novel anti-leukemia agents” (2007)
pEC50: −log10 of the molar value. The source made the active and inactive calls. The rule behind the calls is not given here.

Key:
HL-60 [1] = assay: Cytotoxicity against HL60 cells by Propidium iodide exclusion assay; assay type: functional; conditions: Homo sapiens, read-out: ED50 (the source's name)
Summary of the method: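 HL-60 cells seeded at 2.5 × 10⁵ cells/mL and treated at a range of concentrations for 24, 48 and 72 h at 37 °C. Viable cells were scored by propidium iodide exclusion on flow cytometry. Viability is given as the ratio of treated to control cells. ED50 derived; three independent experiments, mean ± SD.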

HL-60 (Homo sapiens) = assay: Induction of apoptosis in HL-60 cells after 72 hrs
HT60 = assay: Induction of apoptosis in […] cells at 26 uM after 48 hrs; assay type: functional, cell-based; conditions: Homo sapiens
Summary of the method: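 HL-60 cells were cultured 72 h or 48 h with compound, with 0.1% (v/v) DMSO as the control. Nuclei were stained with DAPI and examined microscopically (400×) for nuclear shrinkage and chromatin condensation.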

HL-60 [2] = assay: Induction of HL60 cell differentiation assessed as nitroblue tetrazolium reduction activity at 26 uM after 72 hrs; assay type: functional, Homo sapiens; set-up: scale not given: the % may be the effect or the level left
Summary of the method: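 Cells treated 72 h (ATRA co-treatment at 1 µM where stated) were suspended in HBSS at 1 × 10⁶ cells/mL. Mixed with an equal volume of HBSS stock containing 1 mg/ml NBT and 5 µg/mL TPA, then held 30 min at 37 °C. Cells with formazan deposits were counted microscopically, at least 200 cells. Three experiments, each in duplicate.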

SMILES	pEC50 (HL-60 [1])	Activity (HL-60 (Homo sapiens))	AD50 (HT60)	Activity (HL-60 [2]) [%]
Cc1cc2c(o1)c(-c1ccc(C(=O)O)cc1)nn2Cc1ccccc1	< 4.70			
Cc1cc2c(o1)c(-c1ccc(C(=O)O)cc1)nn2-c1ccccc1	< 4.70			
Cc1cc2c(o1)c(-c1ccc(CO)cc1)nn2-c1ccccc1	< 4.70			
OCc1ccc(-c2nn(Cc3ccccc3)c3ccccc23)o1		inactive	Active	3.56
